Source: PubChem (Sanford-Burnham Center for Chemical Genomics)
mIAP block: blocks mouse intestinal alkaline phosphatase. purified mouse IAP, CDP-Star luminescence, 30 min. AID 2806. 330,000 tested, 0.2% active. inhibition, % at 10 µM;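 active = inhibition of at least 40% at 10 µM in the primary screen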
bIAP activator: increases bovine intestinal alkaline phosphatase activity. purified bovine IAP, CDP-star luminescence, 30 min; stronger effect = higher value; fold of DMSO-control signal, blank-subtracted. 200,000 tested, 0.17% active. activation factor at 20 µM;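 active = activation factor of 2 or more at 20 µM, a signal rise over negative controls twice the positive control's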
mIAP act: mouse IAP activation; muIAP, CDP-Star luminescence, 30 min; stronger effect = higher value; 1 = vehicle-only enzyme signal, 0 = enzyme-free wells; activation factor at 10 µM; 330,000 tested, 0.24% active; AID 2805;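 active = activation factor of at least 2 at 20 µM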
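Assay system: mouse IAP enzyme; Reagent: CDP-Star chemiluminescent phosphatase substrate; Compound: DMSO-dissolved test compounds; Incubation: 30 min, room temperature; Technique: luminescence from enzymatic CDP-Star hydrolysis; Controls: DMSO-only wells and no-enzyme negative control.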
hIAP activ: increases human intestinal alkaline phosphatase activity | 330,000 tested, 0.16% active | purified human IAP, CDP-Star luminescence, 30 min; stronger effect = higher value; 1 = vehicle-only enzyme, 0 = enzyme-free background | activation factor at 10 µM;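 active = activation factor of the enzyme at least 2-fold when tested at 20 µM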
Target sequence (P09923 whole entry, looked up): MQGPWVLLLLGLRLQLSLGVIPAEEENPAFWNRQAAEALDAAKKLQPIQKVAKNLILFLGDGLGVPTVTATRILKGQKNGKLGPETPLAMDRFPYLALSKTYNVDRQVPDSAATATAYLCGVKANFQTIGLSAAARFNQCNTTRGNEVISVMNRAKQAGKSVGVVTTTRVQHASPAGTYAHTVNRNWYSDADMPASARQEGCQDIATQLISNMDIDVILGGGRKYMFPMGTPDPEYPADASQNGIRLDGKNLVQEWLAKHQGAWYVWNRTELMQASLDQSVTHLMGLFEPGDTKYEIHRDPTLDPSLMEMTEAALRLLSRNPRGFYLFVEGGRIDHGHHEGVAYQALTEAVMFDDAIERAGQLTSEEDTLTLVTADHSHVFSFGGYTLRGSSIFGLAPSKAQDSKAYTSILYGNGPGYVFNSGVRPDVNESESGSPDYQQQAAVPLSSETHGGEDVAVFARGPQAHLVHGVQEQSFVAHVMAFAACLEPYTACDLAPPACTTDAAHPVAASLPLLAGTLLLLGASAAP
hIAP block: blocks human intestinal alkaline phosphatase; P09923; purified IAP, CDP-Star luminescence, 30 min; inhibition, % at 10 µM; 330,000 tested, 0.12% active; AID 2544;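 active = inhibition reaching a set limit with compound at 10 µM in the primary screen, cut at about 35% in these data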
bIAP inhibitor: blocks bovine intestinal alkaline phosphatase activity; inhibition, % at 20 µM; AID 1019; 190,000 tested, under 10 active; purified bovine IAP, CDP-star luminescence, 30 min;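 active = over 50% inhibition of intestinal alkaline phosphatase at 20 µM in the single-dose screen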
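Assay system – bovine IAP enzyme · Quantity – bovine IAP at 1/65,000,000 final dilution · Detection – CDP-star luminescence signal · Times – 30 min reaction at room temperature · Also added – CDP-star substrate at 30 µM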
mIAP inh conf: mouse IAP inhibition confirmation. purified mouse IAP, CDP-Star luminescence, 30 min. AID 434971. 11,000 tested, 4.7% active. inhibition, % at 10 µM. shares compounds with mIAP block;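 active = inhibition of at least 40% at 10 µM in either of the two replicates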
Of the large screens only hits and unclear results are named; the others gave an inactive call (follow-up assays come after a bar, where shown). Most compounds without a hit are left out; they make up all but 0.72% or so of the library.

COc1cccc(/C=N/n2c(-c3n[nH]c4c3CCC4)n[nH]c2=S)c1O	none
N#CC1=C(N)n2c(s/c(=C\c3ccco3)c2=O)=C(C#N)C1c1ccco1 (stereo unspecified)	mIAP block 67.7 | mIAP inh conf 88.4
O=C(Cn1c(-c2ccccc2Cl)nc2ccccc21)Nc1cccc(Cl)c1	mIAP act 2.8 | mIAP inh conf inactive
O=C(CSc1nnc(-c2ccco2)o1)c1ccccc1	mIAP block 44 | mIAP inh conf 43
CN(CC(=O)NCc1ccco1)CC(=O)Nc1c(Cl)cccc1Cl	none (no result: bIAP activator, bIAP inhibitor)
C[C@@H]1O[C@@H](Oc2c(-c3cc(O)c(O)c(O)c3)oc3cc(O)cc(O)c3c2=O)[C@H](O)[C@H](O)[C@H]1O	none
C[C@H]1CN([C@@H](C)CO)C(=O)Cc2cc(NC(=O)Cn3cnnn3)ccc2O[C@H]1CN(C)Cc1ccncc1	none (no result: bIAP activator, bIAP inhibitor)
COc1ccc(N=C2NC(=O)/C(=C\c3ccco3)S2)cc1	mIAP block 40 | mIAP inh conf 59
CC(C)(C)OC(=O)NCCCC[C@@H](C(=O)NCCCCCCCCCCC(=O)N1CCN(C(=O)OC(C)(C)C)CC1)n1cc(CCO)nn1	none (no result: bIAP activator, bIAP inhibitor)
COc1cc(CNCCN2CCOCC2)ccc1OCc1ccc(Cl)cc1Cl	none
CCCn1nc(C(=O)N(C)CC(=O)Nc2ccc(OCC)c(OCC)c2)c2ccccc2c1=O	none (no result: bIAP activator, bIAP inhibitor)
Cc1nc2ccccc2c(=O)n1/N=C/c1ccc(O)c(O)c1O	mIAP block 57 (no result: bIAP activator, bIAP inhibitor) | mIAP inh conf 81
Cc1nonc1C(=O)N/N=C/c1ccc([N+](=O)[O-])o1	mIAP block 47 | mIAP inh conf 60
O=C(CSc1nnc(-c2ccco2)c(-c2ccco2)n1)Nc1ccccc1	mIAP block 45 | mIAP inh conf 54
COc1ccc(-n2ncc3c2CC(C)(C)CC3NC(=O)Cc2nonc2C)cc1 (stereo unspecified)	none (no result: bIAP activator, bIAP inhibitor)
S=C(NCCc1ccccc1)Nc1ccccc1Cl	none
Cc1cc(/C=C2\SC(=S)NC2=O)c(C)n1-c1cccc(O)c1	mIAP block 76 (no result: bIAP activator, bIAP inhibitor) | mIAP inh conf 75
Cc1cc(C)cc(NC(=O)Nc2ccc3c(c2)N(C)C(=O)CS3)c1	mIAP act 4 | mIAP inh conf inactive
COc1cc2c(cc1OC)C(C)N(C(=O)Nc1ccccc1)CC2 (stereo unspecified)	none (no result: bIAP activator, bIAP inhibitor)
O=C(c1cn(Cc2ccccc2)nc1-c1ccccc1)N1CCN(c2ccccn2)CC1	none (no result: bIAP activator, bIAP inhibitor)
COc1cccc(-c2cc(C(=O)N3CCc4ccccc4C3)[nH]n2)c1	none (no result: bIAP activator, bIAP inhibitor)
COc1cccc(CC(=O)NNC(=O)c2c(-c3ccccc3)noc2C)c1	none (no result: bIAP activator, bIAP inhibitor)
CC(C)=CCc1c(O)c(CC=C(C)C)c2c(c1O)-c1cc(O)c(O)cc1CC2	mIAP block 62 (no result: bIAP activator, bIAP inhibitor) | mIAP inh conf 60
C=CCSC1=N/C(=C\c2sccc2C)C(=O)S1	none
CCOc1ccc(CCNC(=O)c2cc(-c3ccccc3)c(N3CCOCC3)s2)cc1	mIAP act 3.2 (no result: bIAP activator, bIAP inhibitor) | mIAP inh conf inactive
Cn1nc([N+](=O)[O-])nc1S(C)(=O)=O	mIAP block 44 | mIAP inh conf 59
Cc1cc(N2CCOCC2)nc2ccc(Cl)cc12	none (no result: bIAP activator, bIAP inhibitor)
S=C(Nc1ccc(Cl)cc1)NC1CC2CCCC(C1)N2C1CCCC1 (stereo unspecified)	none
O=C(NCCc1ccccc1)c1coc(=O)c(Br)c1	none (no result: bIAP activator, bIAP inhibitor)
Cc1nc2cc(NC(=O)NCc3ccc4c(c3)OCO4)ccc2o1	none
O=C(CCO)c1ccc(O)cc1	mIAP block 46 | mIAP inh conf 47
COc1cc(-c2nnc(SCc3cc(=O)oc4cc(O)c(O)cc34)o2)cc(OC)c1OC	mIAP block 69 | mIAP inh conf 73
Cc1cc(NC(=O)Nc2cccc(Cl)c2)n(-c2ccccc2)n1	mIAP act 3 (no result: bIAP activator, bIAP inhibitor) | mIAP inh conf inactive
